Source: ChEMBL document CHEMBL4196081, “Synthesis and antimycobacterial activity of 1-(β-d-Ribofuranosyl)-4-coumarinyloxymethyl- / -coumarinyl-1,2,3-triazole” (Eur J Med Chem, 2018)
In brackets after ≈: the same amount, converted by molar mass. Activity calls are given as the source filed them. No cut-off for these calls is given here.

How the values were obtained:
[1] = tested on: Mycobacterium tuberculosis; assay: Antimycobacterial activity against Mycobacterium tuberculosis H37Rv after 10 days by MABA; type: functional; settings: 240 h
Method in brief: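 MABA in 7H9 medium: log-phase culture passed through 8 µm filter, density set by OD600 and McFarland standards, 1 × 10^6 cells per well with drug dilutions; aerobic incubation 37 °C 10 days, then 0.02 % resazurin, overnight 37 °C. MIC = lowest concentration preventing blue-to-pink change. Triplicate; medium+inoculum and medium-only controls.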

[2] = tested on: Mycobacterium tuberculosis; assay: Antimycobacterial activity against MDR Mycobacterium tuberculosis isolate 591 after 15 days by MABA; type: functional; settings: isolate 591, 360 h
Method in brief: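 MABA in 7H9 medium on MDR clinical isolate 591: filtered single-cell suspension, 1 × 10^6 cells per well with drug dilutions, aerobic 37 °C; 0.02 % resazurin added on day 15, overnight 37 °C. MIC = lowest concentration preventing blue-to-pink change. Triplicate; medium+inoculum and medium-only controls.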

[3] = tested on: Mycobacterium tuberculosis; assay: Bactericidal activity against Mycobacterium tuberculosis H37Rv after 4 weeks by MABA; type: functional; settings: 672 h
[4] = tested on: Mycobacterium tuberculosis; assay: Ratio of MBC to MIC for Mycobacterium tuberculosis H37Rv; type: functional
[5] = Cytotoxicity against human THP1 cells assessed as cell viability at 4.68 ug/ml after 48 hrs by MTT assay relative to control; type: cell-based; settings: THP-1 cells, read-out: Activity
Method in brief: (§1)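 THP-1 cells (human monocytic line) seeded at 10^4 per well and adhered with phorbol myristate acetate (20 ng/mL). Then given fresh RPMI with 10% foetal calf serum and 2 mM L-glutamine, plus compound by serial double dilution (4.68–150 µg/mL), with DMSO and no-DMSO controls. Incubated 24 or 48 h at 37 °C, 5% CO2. MTT added for 4 h, formazan dissolved in DMSO, A540 read, percentage survival calculated.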

THP-1 = assay: Cytotoxicity against human THP1 cells assessed as growth inhibition after 24 to 48 hrs by MTT assay; type: cell-based; method in brief: as §1
[6] = Selectivity index, ratio of IC50 for cytotoxicity against human THP1 cells to MIC for Mycobacterium tuberculosis H37Rv; type: toxicity, cell-based; settings: THP-1 cells, read-out: Selectivity Index
Method in brief: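 THP-1 cells, 10^4/well, adhered with PMA 20 ng/mL, in RPMI with 10 % FCS and 2 mM L-glutamine; exposed to 4.68–150 µg/mL for 24 and 48 h at 37 °C, 5 % CO2; MTT 4 h, formazan in DMSO, A540. Index = THP-1 IC50 divided by H37Rv MABA MIC.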

[7] = Cytotoxicity against human THP1 cells assessed as cell viability at 4.68 ug/ml after 24 hrs by MTT assay relative to control; type: cell-based; settings: THP-1 cells, read-out: Activity; method in brief: as §1
[8] = Cytotoxicity against human THP1 cells assessed as cell viability at 9.36 ug/ml after 24 hrs by MTT assay relative to control; type: cell-based; settings: THP-1 cells, read-out: Activity; method in brief: as §1
[9] = Cytotoxicity against human THP1 cells assessed as cell viability at 9.36 ug/ml after 48 hrs by MTT assay relative to control; type: cell-based; settings: THP-1 cells, read-out: Activity; method in brief: as §1
[10] = Cytotoxicity against human THP1 cells assessed as cell viability at 18.72 ug/ml after 24 hrs by MTT assay relative to control; type: cell-based; settings: THP-1 cells, read-out: Activity; method in brief: as §1
[11] = Cytotoxicity against human THP1 cells assessed as cell viability at 18.72 ug/ml after 48 hrs by MTT assay relative to control; type: cell-based; settings: THP-1 cells, read-out: Activity; method in brief: as §1
[12] = Cytotoxicity against human THP1 cells assessed as cell viability at 37.48 ug/ml after 24 hrs by MTT assay relative to control; type: cell-based; settings: THP-1 cells, read-out: Activity; method in brief: as §1
[13] = Cytotoxicity against human THP1 cells assessed as cell viability at 37.48 ug/ml after 48 hrs by MTT assay relative to control; type: cell-based; settings: THP-1 cells, read-out: Activity; method in brief: as §1
[14] = Cytotoxicity against human THP1 cells assessed as cell viability at 75 ug/ml after 24 hrs by MTT assay relative to control; type: cell-based; settings: THP-1 cells, read-out: Activity; method in brief: as §1
[15] = Cytotoxicity against human THP1 cells assessed as cell viability at 75 ug/ml after 48 hrs by MTT assay relative to control; type: cell-based; settings: THP-1 cells, read-out: Activity; method in brief: as §1
[16] = Cytotoxicity against human THP1 cells assessed as cell viability at 150 ug/ml after 24 hrs by MTT assay relative to control; type: cell-based; settings: THP-1 cells, read-out: Activity; method in brief: as §1
[17] = Cytotoxicity against human THP1 cells assessed as cell viability at 150 ug/ml after 48 hrs by MTT assay relative to control; type: cell-based; settings: THP-1 cells, read-out: Activity; method in brief: as §1
[18] = tested on: Mycobacterium tuberculosis; assay: Potency index, ratio of isoniazid MIC to compound MIC for antimycobacterial activity against MDR Mycobacterium tuberculosis isolate 591; type: functional
[19] = tested on: Mycobacterium tuberculosis; assay: Potency index, ratio of rifampicin MIC to compound MIC for antimycobacterial activity against MDR Mycobacterium tuberculosis isolate 591; type: functional
[20] = tested on: Mycobacterium tuberculosis; assay: Potency index, ratio of ethambutol MIC to compound MIC for antimycobacterial activity against MDR Mycobacterium tuberculosis isolate 591; type: functional
[21] = tested on: Mycobacterium tuberculosis; assay: Potency index, ratio of streptomycin MIC to compound MIC for antimycobacterial activity against MDR Mycobacterium tuberculosis isolate 591; type: functional
[22] = target: DNA gyrase subunit B (Escherichia coli) (UniProt P0AES6); assay: Inhibition of Escherichia coli DNA gyrase-B at 0.66 to 100 uM using relaxed pUC19 DNA as substrate after 1 hr by bromophenol blue dye based agarose gel electrophoresis method
Method in brief: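 E. coli DNA gyrase, 1 unit, with 0.3 µg relaxed pUC19 plasmid in 1X gyrase assay buffer. Compound added as 0.2 µL from 100 µM stock; ciprofloxacin positive control, DMSO solvent control. Incubated 37 °C for 1 h, stopped with 50% glycerol/0.25% bromophenol blue. Run on 1% agarose in 0.5X TBE pH 8.3, 16 h at 30 mA, ethidium bromide stained, UV visualised for supercoiling.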

Row | SMILES | MIC [1] [µM] | MIC [2] [µM] | MBC [3] [µM] | Ratio [4] | viability at 48 h, 4.68 ug/ml [5] [%] | IC50 (THP-1) [µM] | selectivity ratio [6] | viability at 24 h, 4.68 ug/ml [7] [%] | viability at 24 h, 9.36 ug/ml [8] [%] | viability at 48 h, 9.36 ug/ml [9] [%] | viability at 24 h, 18.72 ug/ml [10] [%] | viability at 48 h, 18.72 ug/ml [11] [%] | viability at 24 h, 37.48 ug/ml [12] [%] | viability at 48 h, 37.48 ug/ml [13] [%] | viability at 24 h, 75 ug/ml [14] [%] | viability at 48 h, 75 ug/ml [15] [%] | viability at 24 h, 150 ug/ml [16] [%] | viability at 48 h, 150 ug/ml [17] [%] | further results
1 | Cc1cc(=O)oc2cc(-c3cn([C@@H]4O[C@H](COC(=O)c5ccccc5)[C@@H](OC(=O)c5ccccc5)[C@H]4OC(=O)c4ccccc4)nn3)c(Cl)cc12 | 14.2 (≈ 10 µg/mL) | 14.2 (≈ 10 µg/mL) | 25.5 (≈ 18 µg/mL) | 1.8 |  |  |  |  |  |  |  |  |  |  |  |  |  |  | 
2 | O=c1cc(-c2ccccc2)c2ccc(-c3cn([C@@H]4O[C@H](CO)[C@@H](O)[C@H]4O)nn3)cc2o1 | 14.2 (≈ 5.98 µg/mL) | 18.9 (≈ 7.96 µg/mL) | 28.5 (≈ 12 µg/mL) | 2 | 96 | > 355 | 25 | 100 | 94 | 94 | 84 | 83 | 70 | 70 | 68 | 63 | 65 | 62 | 
3 | O=c1cc(-c2ccccc2)c2ccc(OCc3cn([C@@H]4O[C@H](CO)[C@@H](O)[C@H]4O)nn3)cc2o1 | 4.4 (≈ 1.99 µg/mL) | 8.9 (≈ 4.02 µg/mL) | 17.7 (≈ 7.99 µg/mL) | 4 | 95 | > 332 | 75.4 | 100 | 100 | 93 | 100 | 84 | 94 | 78 | 88 | 70 | 79 | 62 | Ratio [18]: 7 - 420; Ratio [19]: 7 - 420; Ratio [20]: 7 - 420; Ratio [21]: 7 - 420
4 | Cc1cc(=O)oc2cc(OCc3cn([C@@H]4O[C@H](CO)[C@@H](O)[C@H]4O)nn3)c(Cl)cc12 | 18.9 (≈ 8.01 µg/mL) | 18.9 (≈ 8.01 µg/mL) | 37.7 (≈ 16 µg/mL) | 2 |  |  |  |  |  |  |  |  |  |  |  |  |  |  | 
5 | O=C(O)c1cn(C2CC2)c2cc(N3CCNCC3)c(F)cc2c1=O |  |  |  |  |  |  |  |  |  |  |  |  |  |  |  |  |  |  | inhibition [22]: Active
6 | O=c1ccc2ccc(OCc3cn([C@@H]4O[C@H](CO)[C@@H](O)[C@H]4O)nn3)cc2o1 | 10.6 (≈ 3.98 µg/mL) | 15.9 (≈ 5.97 µg/mL) | 26.6 (≈ 9.98 µg/mL) | 2.5 | 89 | > 400 | 37.7 | 100 | 91 | 86 | 89 | 84 | 86 | 63 | 68 | 59 | 60 | 55 | 
7 | Cc1cc(=O)oc2cc(OCc3cn([C@@H]4O[C@H](COC(=O)c5ccccc5)[C@@H](OC(=O)c5ccccc5)[C@H]4OC(=O)c4ccccc4)nn3)ccc12 | 8.5 (≈ 5.96 µg/mL) | 11.4 (≈ 8 µg/mL) | 17.1 (≈ 12 µg/mL) | 2 |  |  |  |  |  |  |  |  |  |  |  |  |  |  | 
8 | O=C(OC[C@H]1O[C@@H](n2cc(-c3ccc4ccc(=O)oc4c3)nn2)[C@H](OC(=O)c2ccccc2)[C@@H]1OC(=O)c1ccccc1)c1ccccc1 | 15.2 (≈ 10 µg/mL) | 30.4 (≈ 20 µg/mL) | 30.4 (≈ 20 µg/mL) | 2 |  |  |  |  |  |  |  |  |  |  |  |  |  |  | 
9 | O=c1ccc2ccc(-c3cn([C@@H]4O[C@H](CO)[C@@H](O)[C@H]4O)nn3)cc2o1 | 28.9 (≈ 9.98 µg/mL) | 28.9 (≈ 9.98 µg/mL) | 46.3 (≈ 16 µg/mL) | 1.6 |  |  |  |  |  |  |  |  |  |  |  |  |  |  | 
